Experimental data taken from ChEMBL document CHEMBL2375261, “Glycyrrhetinic acid and its analogs: a new class of antifilarial agents” (Bioorg Med Chem Lett, 2013).
Converted amounts (≈) assume the structure as drawn. The source made the active and inactive calls. The calls are words filed in the database; no cut-off is given here.

System: Brugia malayi
Test: Antifilarial activity against adult Brugia malayi infected in jirds assessed as sterile female worms recovered from host at 100 mg/kg, sc qd for 5 days measured after 56 days relative to control
Format: functional
Conditions: route subcutaneous
In short: (§1)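 Jirds (Meriones unguiculatus) infected with B. malayi were dosed s.c. once daily for 5 days, at 100 mg/kg or, for the reference drug, 25 mg/kg; vehicle-treated animals served as controls (4–6 animals per group). Microfilariae in the peritoneal cavity were assessed on days 7/8 after treatment began. Recovered adult worms were counted as % inhibition over untreated control, with % sterile females scored. Data are mean ± SD, compared by Student's t test.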

Compound | Activity [%]
CCCCCCCCNC(=O)[C@@]1(C)CC[C@]2(C)CC[C@]3(C)C(=CC(=O)[C@@H]4[C@@]5(C)CC[C@H](OC(C)=O)C(C)(C)[C@@H]5CC[C@]43C)[C@@H]2C1 | 5

System: Brugia malayi
Test: Antifilarial activity against adult Brugia malayi infected in jirds assessed as reduction in worms recovered from host at 100 mg/kg, sc qd for 5 days measured after 56 days relative to control
Format: functional
Conditions: not given
In short: as §1

Compound | Activity
CCCCCCCCNC(=O)[C@@]1(C)CC[C@]2(C)CC[C@]3(C)C(=CC(=O)[C@@H]4[C@@]5(C)CC[C@H](OC(C)=O)C(C)(C)[C@@H]5CC[C@]43C)[C@@H]2C1 | inactive

System: Brugia malayi
Test: Antifilarial activity against adult Brugia malayi infected in jirds assessed as decrease in microfilarial activity isolated from host peritoneal cavity at 100 mg/kg, sc qd for 5 days measured after 7 to 8 days
Format: functional, organism-based
Parameters: dose 100 mg/kg
Conditions: not given
In short: as §1

Compound | Activity
CCCCCCCCNC(=O)[C@@]1(C)CC[C@]2(C)CC[C@]3(C)C(=CC(=O)[C@@H]4[C@@]5(C)CC[C@H](OC(C)=O)C(C)(C)[C@@H]5CC[C@]43C)[C@@H]2C1 | inactive

System: Brugia malayi
Test: Ratio of diethylcarbamazine citrate IC50 to compound IC50 for female adult Brugia malayi
Format: functional
Conditions: not given

Compound | Ratio IC50
CCCCCCCCNC(=O)[C@@]1(C)CC[C@]2(C)CC[C@]3(C)C(=CC(=O)[C@@H]4[C@@]5(C)CC[C@H](OC(C)=O)C(C)(C)[C@@H]5CC[C@]43C)[C@@H]2C1 | 16

System: Brugia malayi
Test: Ratio of diethylcarbamazine citrate LC100 to compound LC100 for female adult Brugia malayi
Format: functional
Conditions: not given

Compound | Ratio
CCCCCCCCNC(=O)[C@@]1(C)CC[C@]2(C)CC[C@]3(C)C(=CC(=O)[C@@H]4[C@@]5(C)CC[C@H](OC(C)=O)C(C)(C)[C@@H]5CC[C@]43C)[C@@H]2C1 | 8

System: not listed separately
Test: Selectivity index, ratio of CC50 for african green monkey Vero cells to IC50 for microfilariae Brugia malayi
Format: functional
Conditions: not given
In short: (§2)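 Selectivity index was calculated as CC50 (concentration killing 50% of cells) divided by the motility IC50 (concentration giving 50% motility inhibition). This was done separately for female adult worms and for microfilariae of B. malayi.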

Compound | Ratio CC50/IC50
COC(=O)[C@@]1(C)CC[C@]2(C)CC[C@]3(C)C(=CC(=O)[C@@H]4[C@@]5(C)CC[C@H](OC(C)=O)C(C)(C)[C@@H]5CC[C@]43C)[C@@H]2C1 | 3.58
CCCCCCCCNC(=O)[C@@]1(C)CC[C@]2(C)CC[C@]3(C)C(=CC(=O)[C@@H]4[C@@]5(C)CC[C@H](OC(C)=O)C(C)(C)[C@@H]5CC[C@]43C)[C@@H]2C1 | 2.53

System: not listed separately
Test: Selectivity index, ratio of CC50 for african green monkey Vero cells to IC50 for female adult Brugia malayi
Format: functional
Conditions: not given
In short: as §2

Compound | Ratio CC50/IC50
CCCCCCCCNC(=O)[C@@]1(C)CC[C@]2(C)CC[C@]3(C)C(=CC(=O)[C@@H]4[C@@]5(C)CC[C@H](OC(C)=O)C(C)(C)[C@@H]5CC[C@]43C)[C@@H]2C1 | 6.01

System: not listed separately
Test: Cytotoxicity against african green monkey Vero cells
Format: cell-based
Conditions: chlorocebus sabaeus

Compound | CC50 [µg/mL]
COC(=O)[C@@]1(C)CC[C@]2(C)CC[C@]3(C)C(=CC(=O)[C@@H]4[C@@]5(C)CC[C@H](OC(C)=O)C(C)(C)[C@@H]5CC[C@]43C)[C@@H]2C1 | 7.92 (≈ 15 µM)
CCCCCCCCNC(=O)[C@@]1(C)CC[C@]2(C)CC[C@]3(C)C(=CC(=O)[C@@H]4[C@@]5(C)CC[C@H](OC(C)=O)C(C)(C)[C@@H]5CC[C@]43C)[C@@H]2C1 | 106 (≈ 170 µM)

System: Brugia malayi
Test: Antifilarial activity against microfilariae Brugia malayi assessed as inhibition of motility after 24 hrs by microscopic analysis
Format: functional, organism-based
Conditions: not given
In short: (§3)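 In vitro, female adult worms and microfilariae of Brugia malayi were scored for motility. LC100 is the concentration giving 100% motility inhibition, which is taken as parasite death. IC50 is the concentration giving 50% motility inhibition. Adult worms were also run in a parallel MTT reduction assay, reported as mean % inhibition.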

Compound | LC100 [µM]
COC(=O)[C@@]1(C)CC[C@]2(C)CC[C@]3(C)C(=CC(=O)[C@@H]4[C@@]5(C)CC[C@H](OC(C)=O)C(C)(C)[C@@H]5CC[C@]43C)[C@@H]2C1 | 25
CCCCCCCCNC(=O)[C@@]1(C)CC[C@]2(C)CC[C@]3(C)C(=CC(=O)[C@@H]4[C@@]5(C)CC[C@H](OC(C)=O)C(C)(C)[C@@H]5CC[C@]43C)[C@@H]2C1 | 100

Same assay, conditions: Brugia malayi, 24 h

Compound | IC50 [µM]
COC(=O)[C@@]1(C)CC[C@]2(C)CC[C@]3(C)C(=CC(=O)[C@@H]4[C@@]5(C)CC[C@H](OC(C)=O)C(C)(C)[C@@H]5CC[C@]43C)[C@@H]2C1 | 2.21
CCCCCCCCNC(=O)[C@@]1(C)CC[C@]2(C)CC[C@]3(C)C(=CC(=O)[C@@H]4[C@@]5(C)CC[C@H](OC(C)=O)C(C)(C)[C@@H]5CC[C@]43C)[C@@H]2C1 | 42

System: Brugia malayi
Test: Antifilarial activity against female adult Brugia malayi assessed as inhibition of motility after 24 hrs by microscopic analysis
Format: functional, organism-based
Conditions: not given
In short: as §3

Compound | LC100 [µM]
COC(=O)[C@@]1(C)CC[C@]2(C)CC[C@]3(C)C(=CC(=O)[C@@H]4[C@@]5(C)CC[C@H](OC(C)=O)C(C)(C)[C@@H]5CC[C@]43C)[C@@H]2C1 | >100
CCCCCCCCNC(=O)[C@@]1(C)CC[C@]2(C)CC[C@]3(C)C(=CC(=O)[C@@H]4[C@@]5(C)CC[C@H](OC(C)=O)C(C)(C)[C@@H]5CC[C@]43C)[C@@H]2C1 | 100

Same assay, conditions: Brugia malayi, 24 h

Compound | IC50 [µM]
CCCCCCCCNC(=O)[C@@]1(C)CC[C@]2(C)CC[C@]3(C)C(=CC(=O)[C@@H]4[C@@]5(C)CC[C@H](OC(C)=O)C(C)(C)[C@@H]5CC[C@]43C)[C@@H]2C1 | 17.7

System: Brugia malayi
Test: Antifilarial activity against female adult Brugia malayi assessed as inhibition of MTT reduction at LC100 concentration after 24 hrs
Format: functional
Conditions: not given

Compound | inhibition (INH) [%]
COC(=O)[C@@]1(C)CC[C@]2(C)CC[C@]3(C)C(=CC(=O)[C@@H]4[C@@]5(C)CC[C@H](OC(C)=O)C(C)(C)[C@@H]5CC[C@]43C)[C@@H]2C1 | 7.47
CCCCCCCCNC(=O)[C@@]1(C)CC[C@]2(C)CC[C@]3(C)C(=CC(=O)[C@@H]4[C@@]5(C)CC[C@H](OC(C)=O)C(C)(C)[C@@H]5CC[C@]43C)[C@@H]2C1 | 52.15
